Experimental data as given in ChEMBL document CHEMBL4177701, “A novel series of enoyl reductase inhibitors targeting the ESKAPE pathogens, Staphylococcus aureus and Acinetobacter baumannii” (Bioorg Med Chem, 2018).
Converted amounts (≈) assume the structure as drawn. The source made the active and inactive calls. The calls are words filed in the database; no cut-off is given here.

Legend:
[1] = Solubility of the compound; assay type: physicochemical
[2] = Inhibition of Acinetobacter baumannii 2208 ATCC 19606 FabI using crotonyl-CoA as substrate in presence of NADPH/NADH after 10 mins by fluorescence assay; parameters: species or system Acinetobacter baumannii ATCC 19606 = CIP 70.34 = JCM 6841
Procedure, shortened: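 AbFabI, 200 nM, in 50 mM MES/100 mM NaCl with 200 μM NADH, 0.1 mg/mL BSA and 0.01% triton. Reaction started with 300 μM crotonyl-CoA. NADH fluorescence read at 340/460 nm. Compounds tested at 0.4 nM–200 μM. Initial 10-min slopes were compared with a DMSO no-compound control. At least two independent experiments, each in duplicate; two-fold uncertainty.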

HepG2 [3] = test: Cytotoxicity against human HepG2 cells assessed as reduction in cell viability after 24 hrs in presence of 10% FBS by MTT assay; assay type: cell-based; conditions: HepG2, 24 h
Procedure, shortened: (§1)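 HepG2 cells in EMEM with either 10% FBS or 0.5% FBS plus 10% Cell-Ess serum replacement. Seeded at 25,000 cells/well and incubated overnight at 37 °C, 5% CO2. Treated 24 h at 100–3 μg/mL, with matched DMSO controls. MTT added for 2 h, formazan extracted in DMSO, absorbance read at 570 nm. Run in duplicate; IC50 taken from the viability plot against the DMSO control.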

Acinetobacter baumannii [4] = test: Synergistic antibacterial activity against Acinetobacter baumannii 2208 ATCC 19606 assessed as colistin MIC by checkerboard method; assay type: functional; conditions: ATCC 19606 = CIP 70.34 = JCM 6841 2208
[5] = target: T1, Enoyl-[acyl-carrier-protein] reductase [NADPH] FabI (Staphylococcus aureus, UniProt Q6GI75); test: Competitive inhibition of Staphylococcus aureus subsp. aureus Rosenbach ATCC 43300 FabI using crotonyl-CoA as substrate in presence of NADPH/NADH after 10 mins by fluorescence assay
T1 sequence (Q6GI75 whole entry): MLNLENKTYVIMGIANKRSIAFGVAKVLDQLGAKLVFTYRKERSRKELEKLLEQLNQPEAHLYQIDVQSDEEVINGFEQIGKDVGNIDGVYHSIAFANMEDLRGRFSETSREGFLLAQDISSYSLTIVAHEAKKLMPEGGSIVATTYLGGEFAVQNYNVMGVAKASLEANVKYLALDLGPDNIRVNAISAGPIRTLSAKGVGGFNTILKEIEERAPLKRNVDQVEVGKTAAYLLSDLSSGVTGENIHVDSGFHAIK

[6] = tested on: Acinetobacter baumannii ATCC 19606 = CIP 70.34 = JCM 6841; test: Binding affinity to Acinetobacter baumannii 2208 ATCC 19606 FabI by SPR assay
Acinetobacter baumannii [7] = test: Synergistic antibacterial activity against Acinetobacter baumannii 2208 ATCC 19606 assessed as fractional inhibitory concentration in presence of colistin by checkerboard method; assay type: functional, ATCC 19606 = CIP 70.34 = JCM 6841 2208
[8] = target: T2, Enoyl-[acyl-carrier-protein] reductase [NADPH] FabI (Staphylococcus aureus) (UniProt Q6GI75); test: Binding affinity to Staphylococcus aureus subsp. aureus Rosenbach ATCC 43300 FabI by SPR assay
T2 sequence (whole entry): T1 sequence (Q6GI75 whole entry)

[9] = Competitive inhibition of Acinetobacter baumannii 2208 ATCC 19606 FabI using crotonyl-CoA as substrate in presence of NADPH/NADH after 10 mins by fluorescence assay; parameters: species or system Acinetobacter baumannii ATCC 19606 = CIP 70.34 = JCM 6841
HepG2 [10] = test: Cytotoxicity against human HepG2 cells assessed as reduction in cell viability after 24 hrs in presence of 0.5% FBS by MTT assay; assay type: cell-based; conditions: HepG2, 24 h; procedure, shortened: as §1
Escherichia coli [11] = test: Antibacterial activity against Escherichia coli BW25113 harboring TolC deletion mutant by microbroth dilution method; assay type: functional
Procedure, shortened: (§2)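 Broth microdilution MIC; reported value is mean of at least two runs, within two-fold experimental uncertainty.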

Acinetobacter baumannii [12] = test: Synergistic antibacterial activity against MDR Acinetobacter baumannii ATCC BAA-1605 assessed as fold reduction in colistin MIC by checkerboard method; assay type: functional
Staphylococcus aureus [13] = test: Antibacterial activity against methicillin-resistant Staphylococcus aureus subsp. aureus Rosenbach ATCC 43300 by microbroth dilution method; assay type: functional; procedure, shortened: as §2
Staphylococcus aureus [14] = test: Selectivity ratio of MIC for Staphylococcus aureus RN4220 over-expressing FabI to MIC for Staphylococcus aureus RN4220; assay type: functional
Acinetobacter baumannii [15] = test: Synergistic antibacterial activity against MDR Acinetobacter baumannii ATCC BAA-1605 assessed as colistin MIC by checkerboard method; assay type: functional
Acinetobacter baumannii [16] = test: Antibacterial activity against Acinetobacter baumannii 2208 ATCC 19606 by microbroth dilution method; assay type: functional; conditions: ATCC 19606 = CIP 70.34 = JCM 6841 2208
Procedure, shortened: (§3)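 Microbroth dilution MIC; each value is the mean of at least two runs, within two-fold experimental uncertainty.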

Acinetobacter baumannii [17] = test: Synergistic antibacterial activity against MDR Acinetobacter baumannii ATCC BAA-1605 assessed as fractional inhibitory concentration in presence of colistin by checkerboard method; assay type: functional
Staphylococcus aureus [18] = test: Antibacterial activity against Staphylococcus aureus Newman by microbroth dilution method; assay type: functional; procedure, shortened: as §3
Staphylococcus aureus [19] = test: Antibacterial activity against Staphylococcus aureus RN4220 over-expressing FabI by microbroth dilution method; assay type: functional; procedure, shortened: as §2
Acinetobacter baumannii [20] = test: Synergistic antibacterial activity against MDR Acinetobacter baumannii ATCC BAA-1605 in presence of colistin by checkerboard method; assay type: functional
Procedure, shortened: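 Checkerboard broth dilution in tryptic soy broth. Colistin 4 to 0.03 μg/mL against analog 100 to 0.19 μg/mL, crossed. Clear wells scored. ΣFIC = C/MIC(compound) + C/MIC(partner); <0.5 synergy, 0.5–2 indifference, >2 antagonism.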

Acinetobacter baumannii [21] = test: Synergistic antibacterial activity against Acinetobacter baumannii 2208 ATCC 19606 in presence of colistin by checkerboard method; assay type: functional; conditions: ATCC 19606 = CIP 70.34 = JCM 6841 2208
[22] = Protein binding in mouse serum; assay type: ADME, cell-free; conditions: read-out: PB (converted)
[23] = Protein binding in dog serum; assay type: ADME, cell-free, Canis lupus familiaris; conditions: read-out: PB (converted)
[24] = Protein binding in rat serum; assay type: ADME, cell-free; conditions: read-out: PB (converted)
[25] = Protein binding in human serum; assay type: ADME, cell-free; conditions: read-out: PB (converted)
Escherichia coli [26] = test: Antibacterial activity against Escherichia coli BW25113 mutant by microbroth dilution method; assay type: functional; procedure, shortened: as §2
Acinetobacter baumannii [27] = test: Synergistic antibacterial activity against Acinetobacter baumannii 2208 ATCC 19606 assessed as fractional inhibitory concentration in presence of polymixin B by checkerboard method; assay type: functional, ATCC 19606 = CIP 70.34 = JCM 6841 2208
[28] = Selectivity index, ratio for IC50 for human HepG2 cells to MIC for methicillin-resistant Staphylococcus aureus subsp. aureus Rosenbach ATCC 43300; assay type: toxicity
Acinetobacter baumannii [29] = test: Synergistic antibacterial activity against Acinetobacter baumannii 2208 ATCC 19606 assessed as polymixin B MIC by checkerboard method; assay type: functional; conditions: ATCC 19606 = CIP 70.34 = JCM 6841 2208
[30] = Selectivity index, ratio for IC50 for human HepG2 cells to MIC for Staphylococcus aureus RN4220 over-expressing FabI; assay type: toxicity
Acinetobacter baumannii [31] = test: Synergistic antibacterial activity against Acinetobacter baumannii 2208 ATCC 19606 in presence of polymixin B by checkerboard method; assay type: functional; conditions: ATCC 19606 = CIP 70.34 = JCM 6841 2208
[32] = Selectivity index, ratio for IC50 for human HepG2 cells to MIC for Staphylococcus aureus RN4220; assay type: toxicity; conditions: read-out: Selectivity Index

SMILES	IC50 [2] [nM]	IC50 (HepG2 [3]) [µg/mL]	MIC (Acinetobacter baumannii [4]) [µg/mL]	Ki [5] [nM]	Activity [6]	FIC (Acinetobacter baumannii [7])	Activity [8]	Ki [9] [nM]	IC50 (HepG2 [10]) [µg/mL]	MIC (Escherichia coli [11]) [µg/mL]	fold change (FC) (Acinetobacter baumannii [12])	Selectivity ratio (Staphylococcus aureus [14])	MIC (Acinetobacter baumannii [15]) [µg/mL]	MIC (Acinetobacter baumannii [16]) [µg/mL]	FIC (Acinetobacter baumannii [17])	MIC (Staphylococcus aureus [18]) [µM]	MIC (Staphylococcus aureus [19]) [µg/mL]	MIC (Acinetobacter baumannii [20]) [µg/mL]	MIC (Acinetobacter baumannii [21]) [µg/mL]	FIC (Acinetobacter baumannii [27])	also measured
O=C(Cc1ccccc1)N1CCC(c2ccccc2)C1 (configuration not stated)																					solubility [1]: Insoluble
O=C(Cc1ccccc1Cl)N1CCC(c2ccc3c(c2)OCO3)C1 (racemic)	7800	64	0.78	900	Active	0.28	Active	3900	46	25 (≈ 72.7 µM)	10	>4	0.78	> 200	0.31	18.2 (≈ 6.26 µg/mL)	> 200	12.5	6.25		MIC (Staphylococcus aureus [13]): 25 µg/mL (≈ 72.7 µM)
Cc1c(CN(C)C(=O)/C=C/c2cnc3c(c2)CCC(=O)N3)oc2ccccc12 [AFN-1252]																					fraction unbound [22]: 0.05; fraction unbound [23]: 0.05; fraction unbound [24]: 0.05; fraction unbound [25]: 0.05
COc1ccccc1C1CCN(C(=O)Cc2ccccc2Cl)C1 (racemic)	3600	75	0.39	200	Active	0.19	Active	1800	39		10	4	0.39	> 200	0.25	75.8 (≈ 25 µg/mL)	50 (≈ 152 µM)	25	12.5		MIC (Escherichia coli [26]): > 200 µg/mL
COc1ccccc1C1CCN(C(=O)/C=C/c2ccc(NC(C)=O)nc2)C1 (racemic)	420	219	0.39	1300	Active		Active	200	138	0.75 (≈ 2.05 µM)	10	4	0.78	> 200	0.31	34.2 (≈ 12.5 µg/mL)		12.5	25	0.37	Selectivity ratio [28]: 8.8; MIC (Acinetobacter baumannii [29]): 15 µg/mL; Selectivity ratio [30]: 4.4; MIC (Acinetobacter baumannii [31]): 50 µg/mL; Selectivity ratio [32]: > 10
O=C(Cc1ccccc1Cl)N1CCC(c2ccccc2)C1 (racemic)	3100	79	0.39	4000	Active	0.31	Active	1600	55		10	4	0.78	> 200	0.25	41.7 (≈ 12.5 µg/mL)		25	12.5	0.28	MIC (Acinetobacter baumannii [29]): 3.75 µg/mL; MIC (Acinetobacter baumannii [31]): 50 µg/mL
